Measurements taken from ChEMBL document CHEMBL1275598, “In vitro activity of ceftaroline against community-associated methicillin-resistant, vancomycin-intermediate, vancomycin-resistant, and daptomycin-nonsusceptible Staphylococcus aureus isolates” (2010).
Values after ≈ are worked out from the molar mass of the structure shown. Values joined by “and” are separate entries in the source; they are usually repeats but may differ in a detail not shown here. Identical values can stand only once.

Experiments:
Type in all cases: functional
[1] = tested on: Staphylococcus aureus; assay: Antimicrobial activity against vancomycin resistant Staphylococcus aureus VRS-10 expressing SCCmec type 2 element by microdilution method
Method in brief: (§1)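 Broth microdilution per CLSI in cation-adjusted Mueller-Hinton broth. Antibiotic powders were reconstituted per CLSI. The MIC was read visually as the lowest drug concentration with no visible growth. S. aureus ATCC 29213 and E. faecalis ATCC 29212 served as control strains. VISA and VRSA isolates came from the NARSA program.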

[2] = tested on: Staphylococcus aureus; assay: Antimicrobial activity against methicillin-resistant Staphylococcus aureus
[3] = tested on: Staphylococcus aureus; assay: Antimicrobial activity against community-acquired methicillin-resistant Staphylococcus aureus expressing SCCmec type 4a element by microdilution method
Method in brief: (§2)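 MIC by broth microdilution in cation-adjusted Mueller-Hinton broth, following CLSI guidelines; antibiotic powders reconstituted per CLSI. Read visually as the lowest drug concentration well with no visible growth. S. aureus ATCC 29213 and E. faecalis ATCC 29212 served as control strains. CA-MRSA: hospital patients culture-positive within 48 h of admission. DNSSA: patient blood isolates. VISA: obtained from the NARSA program.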

[4] = tested on: Staphylococcus aureus; assay: Antimicrobial activity against community-acquired methicillin-resistant Staphylococcus aureus expressing SCCmec type 4 element by microdilution method; method in brief: as §2
[5] = tested on: Staphylococcus aureus; assay: Antimicrobial activity against community-acquired methicillin-resistant Staphylococcus aureus expressing SCCmec type 2 element by microdilution method; method in brief: as §2
[6] = tested on: Staphylococcus aureus; assay: Bactericidal activity against community-acquired methicillin-resistant Staphylococcus aureus expressing SCCmec type 4a element assessed as antibiotic concentration that reduced the number of viable cells by =>99.9% by colony count method
Method in brief: (§3)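 MBC per CLSI following microdilution in cation-adjusted Mueller-Hinton broth. Defined as the concentration giving ≥99.9% reduction in viable cells, judged from colony counts of the growth control well against Pearson rejection-value tables. CA-MRSA isolates were hospital patients' isolates with positive MRSA culture within 48 h of admission.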

[7] = tested on: Staphylococcus aureus; assay: Bactericidal activity against community-acquired methicillin-resistant Staphylococcus aureus expressing SCCmec type 4 element assessed as antibiotic concentration that reduced the number of viable cells by =>99.9% by colony count method; method in brief: as §3
[8] = tested on: Staphylococcus aureus; assay: Antimicrobial activity against community-acquired methicillin-resistant Staphylococcus aureus by microdilution method; method in brief: as §2
[9] = tested on: Staphylococcus aureus; assay: Bactericidal activity against vancomycin-resistant Staphylococcus aureus assessed as antibiotic concentration that reduced the number of viable cells by =>99.9% by colony count method; method in brief: as §3
[10] = tested on: Staphylococcus aureus; assay: Bactericidal activity against community-acquired methicillin-resistant Staphylococcus aureus assessed as antibiotic concentration that reduced the number of viable cells by =>99.9% by colony count method; method in brief: as §3
[11] = tested on: Staphylococcus aureus; assay: Antimicrobial activity against vancomycin-intermediate Staphylococcus aureus by microdilution method; method in brief: as §1
[12] = tested on: Staphylococcus aureus; assay: Bactericidal activity against vancomycin-intermediate Staphylococcus aureus assessed as antibiotic concentration that reduced the number of viable cells by =>99.9% by colony count method
Method in brief: (§4)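 MBC per CLSI guidelines. It was taken as the antibiotic concentration giving ≥99.9% reduction in viable cells, based on colony counts from the growth control well and rejection values from Pearson's tables.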

[13] = tested on: Staphylococcus aureus; assay: Antimicrobial activity against daptomycin-nonsusceptible Staphylococcus aureus by microdilution method; method in brief: as §2
[14] = tested on: Staphylococcus aureus; assay: Antimicrobial activity against vancomycin-resistant Staphylococcus aureus by microdilution method; method in brief: as §1
[15] = tested on: Staphylococcus aureus; assay: Bactericidal activity against daptomycin-nonsusceptible Staphylococcus aureus assessed as antibiotic concentration that reduced the number of viable cells by =>99.9% by colony count method; method in brief: as §4
[16] = tested on: Staphylococcus aureus; assay: Antimicrobial activity against vancomycin intermediate Staphylococcus aureus NRS-3 expressing SCCmec type 2 element by microdilution method; method in brief: as §2
[17] = tested on: Staphylococcus aureus; assay: Antimicrobial activity against vancomycin intermediate Staphylococcus aureus NRS-4 expressing SCCmec type 2 element by microdilution method; method in brief: as §2
[18] = tested on: Staphylococcus aureus; assay: Antimicrobial activity against vancomycin intermediate Staphylococcus aureus NRS-17 expressing SCCmec type 2 element by microdilution method; method in brief: as §2
[19] = tested on: Staphylococcus aureus; assay: Antimicrobial activity against vancomycin intermediate Staphylococcus aureus NRS-18 expressing SCCmec type 2 element by microdilution method; method in brief: as §2
[20] = tested on: Staphylococcus aureus; assay: Antimicrobial activity against vancomycin intermediate Staphylococcus aureus NRS-19 expressing SCCmec type 2 element by microdilution method; method in brief: as §2
[21] = tested on: Staphylococcus aureus; assay: Antimicrobial activity against vancomycin intermediate Staphylococcus aureus NRS-22 expressing SCCmec type 2 element by microdilution method; method in brief: as §2
[22] = tested on: Staphylococcus aureus; assay: Antimicrobial activity against vancomycin intermediate Staphylococcus aureus NRS-23 expressing SCCmec type 2 element by microdilution method; method in brief: as §2
[23] = tested on: Staphylococcus aureus; assay: Antimicrobial activity against vancomycin intermediate Staphylococcus aureus NRS-24 expressing SCCmec type 2 element by microdilution method; method in brief: as §2
[24] = tested on: Staphylococcus aureus; assay: Antimicrobial activity against vancomycin intermediate Staphylococcus aureus NRS-26 expressing SCCmec type 2 element by microdilution method; method in brief: as §2
[25] = tested on: Staphylococcus aureus; assay: Antimicrobial activity against vancomycin intermediate Staphylococcus aureus NRS-27 expressing SCCmec type 2 element by microdilution method; method in brief: as §2
[26] = tested on: Staphylococcus aureus; assay: Antimicrobial activity against vancomycin intermediate Staphylococcus aureus NRS-51 expressing SCCmec type 2 element by microdilution method; method in brief: as §2
[27] = tested on: Staphylococcus aureus; assay: Antimicrobial activity against vancomycin intermediate Staphylococcus aureus NRS-68 expressing SCCmec type 2 element by microdilution method; method in brief: as §2
[28] = tested on: Staphylococcus aureus; assay: Antimicrobial activity against vancomycin intermediate Staphylococcus aureus NRS-73 expressing SCCmec type 4d element by microdilution method; method in brief: as §2
[29] = tested on: Staphylococcus aureus; assay: Antimicrobial activity against vancomycin intermediate Staphylococcus aureus NRS-74 expressing SCCmec type 2 element by microdilution method; method in brief: as §2
[30] = tested on: Staphylococcus aureus; assay: Antimicrobial activity against vancomycin intermediate Staphylococcus aureus NRS-76 expressing SCCmec type 2 element by microdilution method; method in brief: as §1
[31] = tested on: Staphylococcus aureus; assay: Antimicrobial activity against vancomycin intermediate Staphylococcus aureus NRS-118 expressing SCCmec type 1 element by microdilution method; method in brief: as §2
[32] = tested on: Staphylococcus aureus; assay: Antimicrobial activity against vancomycin intermediate Staphylococcus aureus NRS-126 expressing SCCmec type 2 element by microdilution method; method in brief: as §2
[33] = tested on: Staphylococcus aureus; assay: Antimicrobial activity against vancomycin intermediate Staphylococcus aureus NRS-402 expressing SCCmec type 2 element by microdilution method; method in brief: as §2
[34] = tested on: Staphylococcus aureus; assay: Antimicrobial activity against vancomycin intermediate Staphylococcus aureus NRS-403 expressing SCCmec type 2 element by microdilution method; method in brief: as §2
[35] = tested on: Staphylococcus aureus; assay: Antimicrobial activity against vancomycin intermediate Staphylococcus aureus NRS-404 expressing SCCmec type 2 element by microdilution method; method in brief: as §2
[36] = tested on: Staphylococcus aureus; assay: Antimicrobial activity against vancomycin resistant Staphylococcus aureus VRS-1 expressing SCCmec type 2 element by microdilution method; method in brief: as §1
[37] = tested on: Staphylococcus aureus; assay: Antimicrobial activity against vancomycin resistant Staphylococcus aureus VRS-2 expressing SCCmec type 2 element by microdilution method; method in brief: as §1
[38] = tested on: Staphylococcus aureus; assay: Antimicrobial activity against vancomycin resistant Staphylococcus aureus VRS-3 expressing SCCmec type 4 element by microdilution method; method in brief: as §1
[39] = tested on: Staphylococcus aureus; assay: Antimicrobial activity against vancomycin resistant Staphylococcus aureus VRS-4 expressing SCCmec type 4 element by microdilution method; method in brief: as §1
[40] = tested on: Staphylococcus aureus; assay: Antimicrobial activity against vancomycin resistant Staphylococcus aureus VRS-5 expressing SCCmec type 2 element by microdilution method; method in brief: as §1
[41] = tested on: Staphylococcus aureus; assay: Antimicrobial activity against vancomycin resistant Staphylococcus aureus VRS-6 expressing SCCmec type 2 element by microdilution method; method in brief: as §1
[42] = tested on: Staphylococcus aureus; assay: Antimicrobial activity against vancomycin resistant Staphylococcus aureus VRS-7 expressing SCCmec element by microdilution method; method in brief: as §1
[43] = tested on: Staphylococcus aureus; assay: Antimicrobial activity against vancomycin resistant Staphylococcus aureus VRS-8 expressing SCCmec element by microdilution method; method in brief: as §1
[44] = tested on: Staphylococcus aureus; assay: Antimicrobial activity against vancomycin resistant Staphylococcus aureus VRS-9 expressing SCCmec type 2 element by microdilution method; method in brief: as §1

CCO/N=C(\C(=O)N[C@@H]1C(=O)N2C(C(=O)[O-])=C(Sc3nc(-c4cc[n+](C)cc4)cs3)CS[C@H]12)c1nsc(NP(=O)(O)O)n1 [CEFTAROLINE FOSAMIL]
MIC [1]: 0.5 µg/mL (≈ 0.73 µM)
MIC [2]: 0.12 µg/mL (≈ 0.175 µM)
MIC90 [3]: 0.5 µg/mL (≈ 0.73 µM)
MIC90 [4]: 0.25 µg/mL (≈ 0.365 µM)
MIC90 [5]: 1 µg/mL (≈ 1.46 µM)
MBC90 [6]: 0.5 µg/mL (≈ 0.73 µM)
MBC90 [7]: 0.5 µg/mL (≈ 0.73 µM)
MIC50 [8]: 0.5 µg/mL (≈ 0.73 µM)
MIC90 [8]: 1 µg/mL (≈ 1.46 µM)
MBC50 [9]: 0.5 µg/mL (≈ 0.73 µM)
MBC ([9]; Staphylococcus aureus): 0.12 µg/mL (≈ 0.175 µM)
MBC50 [10]: 0.5 µg/mL (≈ 0.73 µM)
MBC ([10]; Staphylococcus aureus): 0.25 µg/mL (≈ 0.365 µM)
MIC50 [11]: 0.5 µg/mL (≈ 0.73 µM)
MIC90 [11]: 1 µg/mL (≈ 1.46 µM)
MBC50 [12]: 1 µg/mL (≈ 1.46 µM)
MBC90 [12]: 1 µg/mL (≈ 1.46 µM)
MBC ([12]; Staphylococcus aureus): 0.5 µg/mL (≈ 0.73 µM)
MIC [13]: 0.55 µg/mL and 0.25 µg/mL
MIC50 ([13]; Staphylococcus aureus): 0.5 µg/mL (≈ 0.73 µM)
MIC50 [14]: 0.5 µg/mL (≈ 0.73 µM)
MIC90 [14]: 0.5 µg/mL (≈ 0.73 µM)
MBC [15]: 0.74 µg/mL and 0.25 µg/mL
MBC50 [15]: 1 µg/mL (≈ 1.46 µM)
MIC [16]: 1 µg/mL (≈ 1.46 µM)
MIC [17]: 0.5 µg/mL (≈ 0.73 µM)
MIC [18]: 0.5 µg/mL (≈ 0.73 µM)
MIC [19]: 0.5 µg/mL (≈ 0.73 µM)
MIC [20]: 0.5 µg/mL (≈ 0.73 µM)
MIC [21]: 0.5 µg/mL (≈ 0.73 µM)
MIC [22]: 0.5 µg/mL (≈ 0.73 µM)
MIC [23]: 0.5 µg/mL (≈ 0.73 µM)
MIC [24]: 0.25 µg/mL (≈ 0.365 µM)
MIC [25]: 0.5 µg/mL (≈ 0.73 µM)
MIC [26]: 1 µg/mL (≈ 1.46 µM)
MIC [27]: 0.5 µg/mL (≈ 0.73 µM)
MIC [28]: 0.5 µg/mL (≈ 0.73 µM)
MIC [29]: 0.25 µg/mL (≈ 0.365 µM)
MIC [30]: 0.25 µg/mL (≈ 0.365 µM)
MIC [31]: 1 µg/mL (≈ 1.46 µM)
MIC [32]: 1 µg/mL (≈ 1.46 µM)
MIC [33]: 0.5 µg/mL (≈ 0.73 µM)
MIC [34]: 0.5 µg/mL (≈ 0.73 µM)
MIC [35]: 0.5 µg/mL (≈ 0.73 µM)
MIC [36]: 1 µg/mL (≈ 1.46 µM)
MIC [37]: 0.5 µg/mL (≈ 0.73 µM)
MIC [38]: 0.5 µg/mL (≈ 0.73 µM)
MIC [39]: 0.5 µg/mL (≈ 0.73 µM)
MIC [40]: 0.5 µg/mL (≈ 0.73 µM)
MIC [41]: 0.5 µg/mL (≈ 0.73 µM)
MIC [42]: 0.12 µg/mL (≈ 0.175 µM)
MIC [43]: 0.12 µg/mL (≈ 0.175 µM)
MIC [44]: 0.25 µg/mL (≈ 0.365 µM)
